Diaph act CS = compounds boosting diaphorase resazurin reduction – biochemical, uHTS, resorufin fluorescence, counter-screen for diaphorase-coupled primary assays, primary screen | AID 1229, 2008 | activation factor at 20 µM | actives 0.005% (n = 190,000) | Diaphorase/resazurin coupled assay, 16 min; active compounds read high; 1 = vehicle wells, 0 = NADH-free wells;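 active means diaphorase activity raised at least twofold by the compound at 20 µM; inactive means activation factor below 2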
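Material: Clostridium kluyveri diaphorase, purified enzyme; Quantity: enzyme 0.07 U/mL final; Medium: HEPES pH 7.4 buffer with MgCl2 and Tween 20; Dosing: single compound dose of 20 µM, 1% DMSO final; Schedule: 16 min reaction at room temperature; Measured by: red resorufin fluorescence at 544/590 nm excitation/emission.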
G6PDH counter = L. mesenteroides G6PDH inhibitors, counter-screen for G6PDH-coupled screening assays, biochemical, Leuconostoc mesenteroides enzyme. Purified L. mesenteroides G6PDH, diaphorase/resazurin coupled fluorescence, 45 min. actives 0.12% (n = 200,000). AID 1020, 2008. inhibition, % at 5 µM; in the data active means inhibition above about 50%
DTT redox prof = compounds producing H2O2 with reducing agent – biochemical, NIH compound library profiling, artefact control for MLSCN library redox annotation, primary screen. DTT-dependent redox cycling H2O2, phenol red/HRP absorbance; 100% = 100 µM peroxide control, 0% = buffer. actives 0.03% (n = 200,000). activation, % at 10 µM;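 active means activation of at least 50% relative to the plate's high and low controls in the primary single-dose screen; inactive means activation below 50%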;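 further: compound incubated with DTT at 0.8 mM final as the reducing agent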
Diaph inh CS = diaphorase inhibitors and chemical oxidizers, primary screen, counter-screen for diaphorase-coupled primary assays, biochemical, uHTS, resorufin fluorescence. diaphorase resazurin-to-resorufin fluorescence, NADH, 16 min; bacterial (C. kluyveri) enzyme, not human. inhibition, % at 20 µM. actives 0.69% (n = 190,000);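 active means primary screen inhibition at 20 µM above a set limit, cut at about 50% in these data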;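 further: plate controls were DMSO with full reaction for no effect and wells lacking NADH for full effect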
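controls = No-NADH positive control and DMSO neutral control | system = Clostridium kluyveri diaphorase enzyme | timing = reaction incubation of 16 min at room temperature | signal = resorufin fluorescence 544/590 nm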
PMI activator = activators of human PMI, primary screen, biochemical, fluorescence intensity, near-Km mannose 6-phosphate; activation factor at 20 µM; AID 1214, 2008; Mannose-6-phosphate isomerase (Homo sapiens), P34949; actives 0.005% (n = 190,000); purified human PMI, coupled resazurin fluorescence, 20 min; active compounds read high; 1 = vehicle control, 0 substrate-free wells;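 active means activation factor of 2 or more at 20 µM, relative to plate controls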
Target sequence (P34949 whole entry, looked up): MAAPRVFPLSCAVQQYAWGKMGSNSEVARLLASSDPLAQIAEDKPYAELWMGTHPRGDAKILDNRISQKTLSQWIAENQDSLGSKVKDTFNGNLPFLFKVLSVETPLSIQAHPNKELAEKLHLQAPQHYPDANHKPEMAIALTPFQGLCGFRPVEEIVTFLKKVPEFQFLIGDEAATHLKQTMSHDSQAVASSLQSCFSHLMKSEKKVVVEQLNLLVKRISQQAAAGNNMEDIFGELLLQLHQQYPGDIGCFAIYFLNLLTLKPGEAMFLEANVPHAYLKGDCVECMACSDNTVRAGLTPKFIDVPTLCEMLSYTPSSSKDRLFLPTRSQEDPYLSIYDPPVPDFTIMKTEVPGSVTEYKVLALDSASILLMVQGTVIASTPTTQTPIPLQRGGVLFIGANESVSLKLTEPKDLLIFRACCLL
PMI act satM6P = human PMI activators, high substrate, primary screen, biochemical, fluorescence intensity, near-saturating mannose 6-phosphate; Mannose-6-phosphate isomerase (Homo sapiens), P34949; coupled PMI enzyme assay, resazurin fluorescence, 20 min; active compounds read high; 1 = untreated enzyme, 0 = substrate-free blank; activation factor at 20 µM; actives 0.34% (n = 190,000);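 active means activation factor of 2 or more at 20 µM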
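Test system – human PMI in coupled enzyme assay · Timing – 20 min incubation at room temperature · Detection – Diaphorase-driven resazurin-to-resorufin fluorescence, excitation 544, emission 590 nm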
Numbers without * were called inactive; . = no result shown. A selection: hits, their analogues and other compounds. The true share with any hit is near 1.1%.

SMILES	Diaph act CS	G6PDH counter	DTT redox prof	Diaph inh CS	PMI activator	PMI act satM6P
COc1ccc(N(CC(=O)N2CCN(c3ccc(Cl)cc3)CC2)S(=O)(=O)c2c(C)n[nH]c2C)cc1	0.8	14	1	22	1	1
COc1cc2cccc(OC)c(=O)c2c(O)c1OC	0.9	7	0	14	0.9	1
CCOC(=O)c1c(C)sc2c1N(C(=O)CN(CC)CC)c1cc(Cl)ccc1S2	0.8	3	-1	25	0.9	0.9
Cc1cccc(NC2=C/C(=N/S(=O)(=O)c3cccs3)c3ccccc3C2=O)c1	0.9	53*	6	13	1	0.4
CC(C)[C@H](NS(=O)(=O)c1cccc(Cl)c1)C(=O)OCC(=O)N1CCN(c2ccccc2)CC1	0.9	-14	0	8	1.4	2*
Cc1ccnc(NC(NC(=O)C(C)C)(C(F)(F)F)C(F)(F)F)c1	0.9	3	-1	11	0.9	0.9
Cc1nc2nc(-c3ccc(Cl)cc3)cn2nc1C	0.8	1	0	18	1	1.1
N#Cc1cccc(N=Cc2c(O)ccc3ccccc23)c1	0.6	62*	0	36	0.6	0.4
O=C(CSc1n[nH]c(-c2ccccc2)n1)Nc1ncc(Br)cc1Br	0.4	1	-4	59*	0.9	0.9
CCOC(=O)C1=C(Cc2ccc(OC)cc2)C(=O)c2ccccc2C1=O	0.7	57*	-3	31	0.8	1
CCc1cc(C(=O)N2CCc3c([nH]c4ccccc34)C2c2ccc(OC)cc2F)no1 (stereo unspecified)	0.8	9	-1	19	0.9	0.9
Cc1ccc(C2CC(=O)N3CN(c4ccc(Br)cc4)CSC3=C2C#N)o1 (stereo unspecified)	0.4	16	3	58*	1	1.4
N#CC1=C2SCN(c3ccccc3)CN2C(=O)CC1c1ccccc1Cl (stereo unspecified)	0.7	5	-3	34	0.9	1.4
Cc1[nH]n(-c2ccccc2)c(=O)c1N=Nc1ccc2c(c1)OCO2	1	2	-1	2	1.1	0.9
Cc1ccc(-c2ccnc(=S)[nH]2)cc1	0.3	-1	-4	67*	0.9	0.9
Cc1ccc([N+](=O)[O-])cc1N/C=C1\CCc2ccccc2C1=O	0.4	32	4	58*	0.2	0.3
Cc1ccc(-n2c(=S)[nH]c3c(oc4ccccc43)c2=O)cc1	0.3	14	0	66*	1	1.1
COC(=O)C(NNc1ccccc1)(NC(=O)c1cccc(F)c1)C(F)(F)F (stereo unspecified)	1	12	2	1	1.7	2.2*
Nc1[nH]n2c(=O)cc(-c3ccccc3)nc2c1N=Nc1ccc2c(c1)OCO2	0.3	24	0	68*	0.7	0.7
Cc1ccc(-n2c(C)nc3oc4ccccc4c(=O)c3c2=O)cc1	0.4	15	2	56*	.	.
CN(Cc1ccccc1)C(=O)CCn1c(=O)oc2ccccc21	0.9	1	-2	7	1	1
O=c1[nH]c(C(Cl)Cl)nc2sc3c(c12)CCN(Cc1ccccc1)C3	0.8	0	0	18	1.8	2.6*
O=[N+]([O-])c1ccc(N/N=C/c2ccc(O)c(O)c2O)c(S(=O)(=O)N2CCOCC2)c1	0.1	24	0	88*	0.2	0.2
CN1c2ccccc2N(C)C1(C)c1ccccc1	0.8	10	0	22	0.7	0.7
COc1cccc(-c2nc(=S)c3c(o2)CCCC3)c1	0.7	4	-1	30	1	1.1
SMILES	Diaph act CS	G6PDH counter	DTT redox prof	Diaph inh CS	PMI activator	PMI act satM6P
CN(C(=O)COc1ccccc1C(=O)NCCOc1ccccc1)c1ccccc1	0.7	0	0	28	0.9	0.9
CC(C)NOC(=O)c1ccc(Cl)cc1	1	-1	-1	4	1	1
O=C(Oc1c(CN2CCOCC2)cc(Cl)c2cccnc12)c1ccccc1F	0.5	43	-3	50*	0.7	0.5
CCOC(=O)C1=C(CN2CC(C)CC(C)C2)NC(=O)NC1c1ccc2c(c1)OCO2 (stereo unspecified)	0.8	6	-1	19	0.9	0.9
Cc1ccc(CN(Cc2cc3cc4c(cc3[nH]c2=O)OCCO4)Cc2nnnn2Cc2ccco2)cc1	0.4	19	1	58*	0.6	0.8
CNc1nc(N)nc(OC(C(F)(F)F)C(F)(F)F)n1	1	1	0	-4	1.1	1.1
Cc1ccccc1N=Nc1ccc(O)c2ncccc12	0.9	4	0	12	1.1	0.7
O=[N+]([O-])c1cc(-c2ncccn2)c([N+](=O)[O-])s1	0.5	3	-1	51*	0.4	0.3
CCOC(=O)NNC(=O)C1CCC(C)CC1 (stereo unspecified)	1	1	0	0	1.1	1.1
CCOC(=O)CSc1nnc(CNc2cccc(Cl)c2)n1-c1ccccc1	1	10	0	0	0.9	1
CC(=O)N1CCC(=NNc2ccnc3cc(Cl)ccc23)CC1	1	-1	-10	-3	1.7	2.3*
CCOC(=O)CC(=O)CSc1nc2c(sc(=S)n2-c2ccc(OCC)cc2)c(=O)[nH]1	0.4	-4	0	60*	1.1	1.2
COc1cccc(CNC(=O)CN2CCC(c3nc4ccc(C)cc4[nH]3)CC2)c1	1	10	0	-5	1	1.1
O=[N+]([O-])c1ccc(O)c(/C=N/Nc2ccccc2Cl)c1	0.9	-2	-1	9	1.7	2.2*
COC(=O)c1ccc(-c2ccc(C(c3c(C)[nH][nH]c3=O)c3c(C)[nH][nH]c3=O)o2)cc1	0.3	24	0	68*	0.5	1

Assay outcomes as filed in PubChem.
